Measurements of several laboratories.
Compare with care: the assays were run in different laboratories.
Target: G protein-coupled receptor kinase 3 (GRK3, Homo sapiens, UniProt P35626)
Residues used in one study (P35626 1-688): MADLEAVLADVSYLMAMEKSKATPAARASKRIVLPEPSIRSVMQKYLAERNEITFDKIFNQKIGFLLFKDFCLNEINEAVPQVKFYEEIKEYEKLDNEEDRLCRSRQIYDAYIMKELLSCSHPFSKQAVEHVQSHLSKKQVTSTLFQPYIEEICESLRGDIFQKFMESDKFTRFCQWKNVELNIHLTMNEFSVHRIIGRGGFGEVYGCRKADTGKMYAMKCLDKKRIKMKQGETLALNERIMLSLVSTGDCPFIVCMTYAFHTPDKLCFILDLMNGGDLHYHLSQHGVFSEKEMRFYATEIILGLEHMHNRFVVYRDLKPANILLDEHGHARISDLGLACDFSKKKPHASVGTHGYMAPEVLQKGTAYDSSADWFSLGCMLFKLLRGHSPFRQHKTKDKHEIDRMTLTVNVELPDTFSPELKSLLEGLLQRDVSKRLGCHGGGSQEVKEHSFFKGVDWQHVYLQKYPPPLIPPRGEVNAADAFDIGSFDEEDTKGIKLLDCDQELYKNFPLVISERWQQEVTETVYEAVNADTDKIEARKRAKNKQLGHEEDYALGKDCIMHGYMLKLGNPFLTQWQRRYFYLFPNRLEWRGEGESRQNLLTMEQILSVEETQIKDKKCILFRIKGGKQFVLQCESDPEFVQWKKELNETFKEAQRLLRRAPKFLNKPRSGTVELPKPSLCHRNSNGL

Structure (SMILES) | assay | conditions | remaining binding [%]
C[C@@H](c1ccc(-n2cnc3c(N)ncnc32)cc1)N1CCc2nn(C)c(Cc3ccccc3)c2C1=O | binding, competition with immobilised ligand | 0.1 µM | 87
Cc1cnn2ncc(-c3ccnc(N(C)C)n3)c2c1 | binding | 1 µM | 67
C[C@@H](c1cccc(C#N)c1)n1cc(Cl)cc(C(N)=O)c1=N | cell-free assay, competition with immobilised ligand | 1 µM | 81
COc1cnc(Nc2cccc(S(N)(=O)=O)c2)nc1N1CCN(c2ccccc2)CC1 | binding, competition with immobilised ligand | 1 µM | 72
FC(F)(F)c1ccc2c(c1)nc(-c1cccnc1)n2C1CC1 | cell-free assay, competition with immobilised ligand | 1 µM | 76
CN(c1nccc(-c2cnn3ncccc23)n1)C1CC1 | binding | 1 µM | 100
O=C(Nc1c[nH]nc1C(=O)NC1CCNCC1)c1cc(F)cc(F)c1 | binding, competition with immobilised ligand | 1 µM | 82
Cc1cnc(Nc2ccc(C(=O)N3CCC(N4CCCC4)CC3)cc2)nc1-c1cc2ccccc2s1 | binding, competition with immobilised ligand | 1 µM | 73
CNC(=O)[C@@H]1CC[C@@H](n2c(-c3ccc4cnccc4c3)nc3ccc(C(=O)NCc4cccc(C(N)=O)c4)cc32)C1 | binding, competition with immobilised ligand | 1 µM | 68
NS(=O)(=O)c1cc(NC(=O)C2(c3ccccc3Cl)CC2)ccc1Oc1cccc(Cl)c1 | cell-free assay, competition with immobilised ligand | 1 µM | 100
O=C(NCCCN1CCOCC1)c1ccc(Nc2ncc(Cl)c(-c3ccc(Cl)s3)n2)cc1 | binding, competition with immobilised ligand | 1 µM | 51
CC1CCCN1c1nccc(-c2cnn3ncccc23)n1 (stereo not drawn) | binding | 1 µM | 100
O=C(O)[C@@H]1[C@@H](Cn2nnc3ccccc3c2=O)CC[C@H]1C(=O)c1ccc(OCCC2CCOCC2)cc1 | cell-free assay, competition with immobilised ligand | 1 µM | 100
Nc1ncc2c(n1)-c1c([nH]c3ccc(C#CC4CC4)cc13)CCCC2 | binding, competition with immobilised ligand | 1 µM | 97
Nc1cnc(N2CCc3cc(S(=O)(=O)Nc4c(F)cc(Cl)cc4F)cc(N4CCCC4=O)c32)nc1 | cell-free assay, competition with immobilised ligand | 1 µM | 100
CN(C)c1nccc(-c2cnn3ncccc23)n1 | binding | 1 µM | 89
CN(C)C(=O)Cn1cc(-c2nc([C@@](C)(c3ccc(-c4cnc(N)nc4)cc3)C3CC3)no2)cn1 | cell-free assay, competition with immobilised ligand | 1 µM | 86
C[C@@H]1CCN(c2nccc(-c3cnn4ncccc34)n2)C1 | binding | 1 µM | 56
C=CC(=O)N1CCC(C(=O)NCC(=O)N2CCN(c3nc(-c4cnc(N)nc4C(F)F)nc(N4CCOCC4)n3)CC2)CC1 | binding, competition with immobilised ligand | 1 µM | 100
O=C(c1ccc(Nc2nccc(-c3cc4ccccc4s3)n2)cc1)N1CCC(N2CCCC2)CC1 | binding, competition with immobilised ligand | 1 µM | 64
CN(C)c1ncc(F)c(-c2cnn3ncccc23)n1 | binding | 1 µM | 100
